20 molecules from ChEMBL document CHEMBL1129542, “trans-2-Aryl-N,N-dipropylcyclopropylamines: synthesis and interactions with 5-HT(1A) receptors” (J Med Chem, 1996) can be followed below.

Experiment [1] has as its target T1, 5-hydroxytryptamine receptor 1A (Rattus norvegicus, UniProt P19327).
T1 sequence (P19327 whole entry): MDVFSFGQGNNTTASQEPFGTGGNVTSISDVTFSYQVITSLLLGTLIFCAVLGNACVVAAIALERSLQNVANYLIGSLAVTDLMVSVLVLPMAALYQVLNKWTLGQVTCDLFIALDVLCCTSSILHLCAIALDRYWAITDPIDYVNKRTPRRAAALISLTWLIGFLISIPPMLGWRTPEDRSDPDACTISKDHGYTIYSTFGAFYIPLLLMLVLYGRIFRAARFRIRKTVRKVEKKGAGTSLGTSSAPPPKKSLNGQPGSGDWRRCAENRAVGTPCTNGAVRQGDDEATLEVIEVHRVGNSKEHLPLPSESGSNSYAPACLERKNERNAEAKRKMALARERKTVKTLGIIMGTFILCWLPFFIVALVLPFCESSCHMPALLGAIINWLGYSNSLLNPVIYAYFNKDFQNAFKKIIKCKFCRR
Nature of the experiment: In vitro binding affinity of compound towards 5-hydroxytryptamine 1A receptor was determined using [3H]8-OH-DPAT as radioligand; range=85-130. Put shortly: (§1)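 Rat (male Sprague–Dawley) cortex plus hippocampus membranes, washed twice in 50 mM Tris-HCl with 4.0 mM CaCl2 and 5.7 mM ascorbate, pH 7.5, pretreated with 10 μM pargyline. Competition against 2 nM [3H]-8-OH-DPAT with 1–300 nM compound, 5 mg/mL tissue, 37 °C for 10 min, then filtration. Nonspecific binding defined with 10 μM 5-HT. […] Range derived from the standard error of the estimate.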

In experiment [2] the target is T1, 5-hydroxytryptamine receptor 1A. Nature of the experiment: In vitro binding affinity of compound towards 5-hydroxytryptamine 1A receptor was determined using [3H]8-OH-DPAT as radioligand; range=78-140. Put shortly:
as §1

Experiment [3] shares this target. Nature of the experiment: In vitro binding affinity of compound towards 5-hydroxytryptamine 1A receptor was determined using [3H]8-OH-DPAT as radioligand; range=16-20. The essentials: as §1
The target is the same in experiment [4]. Nature of the experiment: In vitro binding affinity of compound towards 5-hydroxytryptamine 1A receptor was determined using [3H]8-OH-DPAT as radioligand. The essentials:
as §1

Experiment [5] has the same target. Kind of experiment: In vitro binding affinity of compound towards 5-hydroxytryptamine 1A receptor was determined using [3H]-8-OH-DPAT as radioligand; range=21-28. Put shortly: as §1
Experiment [6] shares this target. Nature of the experiment: In vitro binding affinity of compound towards 5-hydroxytryptamine 1A receptor was determined using [3H]8-OH-DPAT as radioligand; range=19-23.
For experiment [7] the target is unchanged. Kind of experiment: In vitro binding affinity of compound towards 5-hydroxytryptamine 1A receptor was determined using [3H]8-OH-DPAT as radioligand; range=184-503. The essentials: as §1
Experiment [8] has the same target. Kind of experiment: In vitro binding affinity of compound towards 5-hydroxytryptamine 1A receptor was determined using [3H]8-OH-DPAT as radioligand; range=89-280. The essentials: as §1
For experiment [9] the target is unchanged. Nature of the experiment: In vitro binding affinity of compound towards 5-hydroxytryptamine 1A receptor was determined using [3H]8-OH-DPAT as radioligand; range=63-95. Put shortly: as §1
Experiment [10] shares this target. Nature of the experiment: In vitro binding affinity of compound towards 5-hydroxytryptamine 1A receptor was determined using [3H]8-OH-DPAT as radioligand; range=12-14. The essentials: as §1
The target is the same in experiment [11]. Nature of the experiment: In vitro binding affinity of compound towards 5-hydroxytryptamine 1A receptor was determined using [3H]8-OH-DPAT as radioligand; range=160-430. The essentials:
as §1

For experiment [12] the target is unchanged. Kind of experiment: In vitro binding affinity of compound towards 5-hydroxytryptamine 1A receptor was determined using [3H]8-OH-DPAT as radioligand; range=710-980. Put shortly:
as §1

Experiment [13] has the same target. Kind of experiment: In vitro binding affinity of compound towards 5-hydroxytryptamine 1A receptor was determined using [3H]8-OH-DPAT as radioligand; range=2.7-3.6. The essentials: as §1
Experiment [14] shares this target. Nature of the experiment: In vitro binding affinity of compound towards 5-hydroxytryptamine 1A receptor was determined using [3H]8-OH-DPAT as radioligand; range=174-224. The essentials:
as §1

For experiment [15] the target is unchanged. Kind of experiment: In vitro binding affinity of compound towards 5-hydroxytryptamine 1A receptor was determined using [3H]-8-OH-DPAT as radioligand; range=48-77. The essentials: as §1
Experiment [16] shares this target. Nature of the experiment: In vitro binding affinity of compound towards 5-hydroxytryptamine 1A receptor was determined using [3H]-8-OH-DPAT as radioligand; range=39-87. The essentials:
as §1

For experiment [17] the target is unchanged. Nature of the experiment: In vitro binding affinity of compound towards 5-hydroxytryptamine 1A receptor was determined using [3H]8-OH-DPAT as radioligand; range=20-23. The essentials:
as §1

Broadly, the Ki is the dissociation constant of the complex between target and ligand, obtained from inhibition or displacement. Read a low Ki as tighter binding. The molecule `CCCN(CCC)C1CC1c1cccc(F)c1` (stereo not given) gave a Ki in [1] of 100 nM.

On to `CCCN(CCC)C1CC1c1cc(F)ccc1O` (stereo not given), for which, in [2], the Ki turned out to be 99 nM. In experiment [3], `CCCN(CCC)[C@@H]1C[C@H]1c1ccccc1OC` yielded a Ki of 17 nM. Consider `CCCN(CCC)C1CC1c1ccccc1C(F)(F)F` (stereo not given), for which the Ki in experiment [4] is > 1000 nM. For `CCCN(CCC)C1CC1c1ccccc1` (stereo not given), in experiment [5], the Ki worked out at 24 nM.

Consider `CCCN(CCC)C1CC1c1ccsc1` (stereo not given), for which the affinity in experiment [6], expressed as Ki, was 21 nM.

`CCCN(CCC)[C@H]1C[C@@H]1c1cc(F)ccc1O` yielded a Ki in experiment [7] of 348 nM. As for `CCCN(CCC)C1CC1c1cc(F)ccc1OC` (stereo not given), in [8], the affinity corresponds to a Ki of 140 nM. `CCCN(CCC)C1CC1c1ccc(F)cc1` (stereo not given) returned a Ki in experiment [9] of 76 nM.

Regarding `CCCN(CCC)[C@@H]1C[C@H]1c1cccs1`, affinity in [10] was put at a Ki of 11 nM. Still for that read-out and setting: with `CCCN(CCC)C1CC1c1cccs1` (stereo not given) the figure was 13 nM.

On to `CCCN(CCC)C1CC1c1cccc(Cl)c1Cl` (stereo not given), for which the Ki in [4] was > 300 nM.

On to `CCCN(CCC)[C@H]1C[C@@H]1c1ccccc1OC`, for which, in [11], the Ki was 230 nM. In [12], `CCCN(CCC)[C@H]1C[C@@H]1c1cccs1` had a Ki of 820 nM.

`CCCN(CCC)[C@@H]1C[C@H]1c1cc(F)ccc1O` showed a Ki in experiment [13] of 3.2 nM. Molecule `CCCN(CCC)[C@H]1C[C@@H]1c1cc(F)ccc1OC` came in with a Ki in [14] of 199 nM. In experiment [15], `CCCN(CCC)C1CC1c1ccccc1F` (stereo not given) displayed a Ki of 59 nM. In experiment [16], `CCCN(CCC)[C@@H]1C[C@H]1c1cc(F)ccc1OC` displayed a Ki of 60 nM. For the molecule `CCCN(CCC)C1CC1c1cc2ccccc2s1` (stereo not given), the Ki in [4] is > 1000 nM.

As for `CCCN(CCC)C1CC1c1ccccc1Br` (stereo not given), the Ki in [17] is 22 nM.
